From ChEMBL document CHEMBL2177035, “Design and synthesis of dual modulators of soluble epoxide hydrolase and peroxisome proliferator-activated receptors” (J Med Chem, 2012)
Active and inactive are the calls of the source. The rule behind the calls is not given here.

Key:
[1] = target: T1, Bifunctional epoxide hydrolase 2 (Homo sapiens, UniProt P34913); assay: Inhibition of recombinant soluble epoxide hydrolase using PHOME as substrate after 10 mins by fluorescence assay
T1 sequence (P34913 whole entry): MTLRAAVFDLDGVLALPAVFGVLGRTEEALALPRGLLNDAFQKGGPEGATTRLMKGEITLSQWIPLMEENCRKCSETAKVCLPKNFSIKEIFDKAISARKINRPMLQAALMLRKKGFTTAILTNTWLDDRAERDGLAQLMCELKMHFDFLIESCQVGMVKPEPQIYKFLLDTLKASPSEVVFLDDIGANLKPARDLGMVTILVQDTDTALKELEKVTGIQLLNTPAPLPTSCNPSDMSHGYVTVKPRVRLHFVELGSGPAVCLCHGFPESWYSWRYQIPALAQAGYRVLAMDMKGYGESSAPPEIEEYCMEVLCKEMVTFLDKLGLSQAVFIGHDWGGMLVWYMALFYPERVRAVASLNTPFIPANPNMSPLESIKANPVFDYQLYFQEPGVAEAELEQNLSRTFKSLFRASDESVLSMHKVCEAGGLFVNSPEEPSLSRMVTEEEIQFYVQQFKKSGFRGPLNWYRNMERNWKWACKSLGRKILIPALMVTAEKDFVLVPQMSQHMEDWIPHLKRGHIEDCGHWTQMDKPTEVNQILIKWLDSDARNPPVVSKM

[2] = target: T2, Peroxisome proliferator-activated receptor delta (Homo sapiens) (UniProt Q03181); assay: Transactivation of GAL4-fused human PPARdelta ligand binding domain transfected in african green monkey COS7 cells at 10 uM by luciferase reporter gene assay relative to L-165041; assay type: cell-based; settings: COS-7
T2 sequence (whole entry): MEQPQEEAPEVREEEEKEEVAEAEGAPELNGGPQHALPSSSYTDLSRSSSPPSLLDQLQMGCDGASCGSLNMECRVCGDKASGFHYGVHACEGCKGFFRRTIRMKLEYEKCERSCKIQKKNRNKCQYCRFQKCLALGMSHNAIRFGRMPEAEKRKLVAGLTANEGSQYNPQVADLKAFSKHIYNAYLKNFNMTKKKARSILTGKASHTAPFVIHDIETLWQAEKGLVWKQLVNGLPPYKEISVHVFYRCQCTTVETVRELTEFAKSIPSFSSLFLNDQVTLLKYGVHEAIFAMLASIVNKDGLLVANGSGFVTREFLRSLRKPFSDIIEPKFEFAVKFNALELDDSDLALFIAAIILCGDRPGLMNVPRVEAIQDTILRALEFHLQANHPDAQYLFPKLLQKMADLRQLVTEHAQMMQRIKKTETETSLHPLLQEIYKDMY
Procedure, shortened: (§1)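 COS7 cells in DMEM/10% FCS at 37 °C, 5% CO2, plated 30000/well the day before. Lipofectamine LTX co-transfection of pFR-Luc, pRL-SV40 and Gal4–hPPAR-LBD (pFA-CMV) of the given subtype. After 5 h, switched to phenol red-free DMEM/10% FCS with 0.1% DMSO and compound; overnight incubation. Dual-Glo firefly/renilla luminescence, normalized to DMSO. Maximum effect compared with 1 μM reference agonist (GW7647 for α, L165,041 for δ). Triplicate wells, ≥3 independent runs.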

[3] = target: T3, Peroxisome proliferator-activated receptor alpha (Homo sapiens) (UniProt Q07869); assay: Transactivation of GAL4-fused human PPARalpha ligand binding domain transfected in african green monkey COS7 cells at 10 uM by luciferase reporter gene assay relative to GW7647; assay type: cell-based; settings: COS-7; procedure, shortened: as §1
T3 sequence (whole entry): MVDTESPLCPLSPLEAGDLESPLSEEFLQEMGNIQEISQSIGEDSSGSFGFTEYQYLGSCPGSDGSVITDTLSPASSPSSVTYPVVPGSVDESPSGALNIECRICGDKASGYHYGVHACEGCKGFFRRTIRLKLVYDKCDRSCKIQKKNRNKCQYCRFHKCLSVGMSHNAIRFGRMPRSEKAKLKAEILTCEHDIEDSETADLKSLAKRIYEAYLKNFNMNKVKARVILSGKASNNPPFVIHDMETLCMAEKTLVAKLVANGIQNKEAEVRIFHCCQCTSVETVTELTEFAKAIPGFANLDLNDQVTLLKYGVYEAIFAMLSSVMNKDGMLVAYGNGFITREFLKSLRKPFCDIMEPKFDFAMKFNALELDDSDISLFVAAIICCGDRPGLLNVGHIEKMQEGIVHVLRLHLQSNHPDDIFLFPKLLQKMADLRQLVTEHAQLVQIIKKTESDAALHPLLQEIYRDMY

[4] = target: T2, Peroxisome proliferator-activated receptor delta (Homo sapiens); assay: Transactivation of GAL4-fused human PPARdelta ligand binding domain transfected in african green monkey COS7 cells by luciferase reporter gene assay; assay type: cell-based; settings: COS-7
Procedure, shortened: (§2)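 Gal4–hPPAR-LBD (α or δ) transient co-transfection with pFR-Luc and pRL-SV40 into COS7 cells seeded 30000/well. Compounds given in phenol red-free DMEM/10% FCS with 0.1% DMSO from 5 h post-transfection, overnight. Firefly over renilla luminescence, divided by DMSO control. EC50 and SD from means of ≥3 determinations by four-parameter logistic fit; triplicate wells, ≥3 independent experiments.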

[5] = target: T3, Peroxisome proliferator-activated receptor alpha (Homo sapiens); assay: Transactivation of GAL4-fused human PPARalpha ligand binding domain transfected in african green monkey COS7 cells by luciferase reporter gene assay; assay type: cell-based; settings: COS-7; procedure, shortened: as §2

| SMILES | IC50 [1] | Activity [2] | Activity [3] | Activity [4] | Activity [5] | %max [5] |
| --- | --- | --- | --- | --- | --- | --- |
| CCOC(=O)c1cccn1Cc1cccc(CNC(=O)NC23C[C@H]4C[C@@H](C2)C[C@@H](C3)C4)c1 | 46 nM | inactive | inactive | – | – | – |
| CCOC(=O)c1cccn1Cc1ccccc1CNC(=O)NC1CCCCC1 | 39 nM | inactive | inactive | – | – | – |
| O=C(NCc1ccccc1Cn1cccc1C(=O)O)NC1CCCCC1 | 747 nM | inactive | inactive | – | – | – |
| O=C(NCc1ccccc1Cn1cccc1C(=O)O)NC12C[C@H]3C[C@@H](C1)C[C@@H](C2)C3 | – | inactive | inactive | inactive | inactive | – |
| O=C(NCc1ccc(Cn2cccc2C(=O)O)cc1)Nc1ccc(OC(F)(F)F)cc1 | 258 nM | inactive | 67% | inactive | – | 90% |
| O=C(NCc1ccc(Cn2cccc2C(=O)O)cc1)NC1CCCCC1 | 252 nM | inactive | inactive | – | – | – |
| O=C(NCc1cccc(Cn2cccc2C(=O)O)c1)NC1CCCCC1 | 1920 nM | inactive | inactive | – | – | – |
| CCOC(=O)c1cccn1Cc1cccc(CNC(=O)NC2CCCCC2)c1 | 27 nM | inactive | inactive | – | – | – |
| CCOC(=O)c1cccn1Cc1ccccc1CNC(=O)NC12C[C@H]3C[C@@H](C1)C[C@@H](C2)C3 | 43 nM | inactive | inactive | – | – | – |
| O=C(NCc1cccc(Cn2cccc2C(=O)O)c1)Nc1ccc(OC(F)(F)F)cc1 | 943 nM | – | 58% | – | – | 97% |
| CCOC(=O)c1cccn1Cc1ccc(CNC(=O)Nc2ccc(OC(F)(F)F)cc2)cc1 | 611 nM | inactive | inactive | – | – | – |
| CCOC(=O)c1cccn1Cc1ccc(CNC(=O)NC2CCCCC2)cc1 | 23 nM | inactive | inactive | – | – | – |
| CCOC(=O)c1cccn1Cc1ccccc1CNC(=O)Nc1ccc(OC(F)(F)F)cc1 | 2010 nM | inactive | inactive | – | – | – |
| O=C(NCc1ccc(Cn2cccc2C(=O)O)cc1)NC12C[C@H]3C[C@@H](C1)C[C@@H](C2)C3 | 73 nM | inactive | inactive | – | – | – |
| CCOC(=O)c1cccn1Cc1cccc(CNC(=O)Nc2ccc(OC(F)(F)F)cc2)c1 | – | inactive | inactive | – | – | – |
| O=C(NCc1cccc(Cn2cccc2C(=O)O)c1)NC12C[C@H]3C[C@@H](C1)C[C@@H](C2)C3 | 304 nM | inactive | inactive | – | – | – |
| O=C(NCc1ccccc1Cn1cccc1C(=O)O)Nc1ccc(OC(F)(F)F)cc1 | – | inactive | 38% | inactive | – | 55% |
| CCOC(=O)c1cccn1Cc1ccc(CNC(=O)NC23C[C@H]4C[C@@H](C2)C[C@@H](C3)C4)cc1 | 87 nM | inactive | inactive | – | – | – |
